From article PMC11476771 (BMC Nephrology, 2024)
Where two headings read alike, the source gives them in different places.

Key:
Safety [1] = format: in vivo, human; settings: HD subjects; multiple-dose PK study
Multiple-dose phase 2 = format: in vivo, human; settings: for Dose proportionality of Cmax and AUC0 − 48 (power model): 0.5, 1.0, 2.5 mcg/kg, 95% CIs included 1
Method in brief: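 Randomized, double-blind, placebo-controlled dose escalation in HD subjects. Sequential cohorts of 8 (6 active, 2 placebo), randomized 3:1 within strata of urine output. IV bolus given within 15 min after each of 3 HD sessions over 1 week. Serial plasma sampled days 1–8 by LC-MS/MS (LLOQ 0.1 ng/mL). Noncompartmental parameters; RAC from day 5:day 1 AUC0−48; power-model dose proportionality.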

[2] = format: in vivo, human
Method in brief: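 Open-label, parallel-group, single 3.0 mcg/kg IV dose by check-in weight in NDD subjects stratified by MDRD eGFR, and in matched healthy controls. Plasma sampled predose to 72 h; urine collected in intervals to 72 h. LC-MS/MS (LLOQ 0.1 ng/mL plasma, 1.0 ng/mL urine); noncompartmental parameters. ANCOVA on ln Cmax/AUCinf (covariates age, weight, BMI, sex) gave geometric mean ratios with 90% CI. CL was regressed linearly on eGFR.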

[3] = hemodialysis patients after treatment discontinued; cited from earlier work
Safety [4] = format: in vivo, human; settings: single IV 3.0 mcg/kg

In the case of CC(C)C[C@@H](NC(=O)[C@@H](Cc1ccccc1)NC(=O)[C@H](N)Cc1ccccc1)C(=O)N[C@H](CCCCN)C(=O)N1CCC(N)(C(=O)O)CC1 [difelikefalin], the “SAEs, severe TEAEs, TEAEs leading to discontinuation, deaths” value (Safety [1]) is reported as “no SAEs, severe TEAEs, TEAEs that led to drug discontinuations, or deaths”, the “Dose proportionality of Cmax and AUC0 − 48 (power model)” value (Multiple-dose phase 2; HD subjects) is reported as “slope values were all close to unity” and the “Dose proportionality of Cmax and AUC0 − 48 (power model)” value (Multiple-dose phase 2; HD subjects, listed as IV difelikefalin) is reported as “demonstrated dose proportionality”. The “Mean t1/2, range over dose groups” value (Multiple-dose phase 2; HD subjects, day 1, 0.5-2.5 mcg/kg) was 1390 to 1870 min, the “Mean accumulation ratio (RAC), range over dose groups” value (Multiple-dose phase 2; HD subjects, day 5, 3 dose groups) was 1.0–1.2 and the “Increase of half-life in HD subjects compared with normal renal function” value (Multiple-dose phase 2; cross-study comparison) was “approximately 10 fold”. For the same compound, the “Clearance in HD subjects prior to dialysis as % of healthy subjects” value (Multiple-dose phase 2; cross-study comparison, reference is 2.5 mcg/kg HD group) was 14%, the Tmax (Multiple-dose phase 2; human, in vivo, iv) was 5 min and the “Intercept of total CL versus eGFR” value ([2]; CL value = intercept + slope * eGFR, IV 3.0 mcg/kg, 95% CI 3.734794–20.470724) was 12.1. For the same compound, the “Slope of total CL versus eGFR” value ([2]; CL value = intercept + slope * eGFR, IV 3.0 mcg/kg, NDD subjects with impaired or normal renal function, 95% CI 0.482284–0.718031, P < 0.0001) was 0.6002, the “Exposure relative to healthy subjects” value ([2]; moderate renal impairment vs healthy subjects, single IV 3.0 mcg/kg) was 1.7 fold and the “Reduction of clearance compared with healthy subjects” value ([2]; moderate renal impairment, single IV 3.0 mcg/kg) was 47.0%. The “Exposure relative to healthy subjects” value ([2]; severe renal impairment vs healthy subjects, single IV 3.0 mcg/kg) was 3.3 fold, the “Reduction of clearance compared with healthy subjects” value ([2]; severe renal impairment, single IV 3.0 mcg/kg) was 71.7% and the “Time of peak plasma concentration” value ([2]; single IV 3.0 mcg/kg, first post-dose PK sample, across all treatment groups) was 2 to 3 min. The “Detectability in plasma after dialysis cycles” value [3] was “no longer detectable in plasma after 2 dialysis cycles”, the “Reduction of plasma concentration by a single dialysis cycle” value [3] was “approximately 83%” and the Subjects with vomiting (Safety [4]; 3/36 subjects) was 8.3%. For the same compound, the Subjects with dizziness (Safety [4]; 4/36 subjects) was 11.1%, the “Subjects with mild headache” value (Safety [4]; 4/36 subjects) was 11.1% and the “Subjects with paresthesia (mild)” value (Safety [4]; 5/36 subjects) was 13.9%. The “Subjects reporting TEAEs” value (Safety [4]; 17/36 subjects) was 47.2%, the “Serious AEs” value (Safety [4]; all 36 subjects) was “none were serious AEs” and the “Total number of TEAEs” value (Safety [4]; all 36 subjects) was 37. For the same compound, the “TEAEs considered related to study drug” value (Safety [4]; all 36 subjects, number of events) was 17 and the “TEAEs of moderate severity” value (Safety [4]; number of events, most TEAEs mild) was 7.
